From PubChem BioAssay
Sampled rows, rich in hits. Any-hit rate of the full collection: about 1.6%.
NR2E3 ag-1 – agonists of human nuclear receptor NR2E3 | AID 2300 | Q9Y5X4 | hit rate 0.12% among 320,000 | inhibition of corepressor binding, % at 4.78 µM | GST-NR2E3/biotin-RetCOR TR-FRET, 1536-well;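 active = percent inhibition above the cutoff of mean plus 3 SD of all tested compounds, set per screening campaign, cut at about 20% in these data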
Target sequence (Q9Y5X4 whole entry, looked up): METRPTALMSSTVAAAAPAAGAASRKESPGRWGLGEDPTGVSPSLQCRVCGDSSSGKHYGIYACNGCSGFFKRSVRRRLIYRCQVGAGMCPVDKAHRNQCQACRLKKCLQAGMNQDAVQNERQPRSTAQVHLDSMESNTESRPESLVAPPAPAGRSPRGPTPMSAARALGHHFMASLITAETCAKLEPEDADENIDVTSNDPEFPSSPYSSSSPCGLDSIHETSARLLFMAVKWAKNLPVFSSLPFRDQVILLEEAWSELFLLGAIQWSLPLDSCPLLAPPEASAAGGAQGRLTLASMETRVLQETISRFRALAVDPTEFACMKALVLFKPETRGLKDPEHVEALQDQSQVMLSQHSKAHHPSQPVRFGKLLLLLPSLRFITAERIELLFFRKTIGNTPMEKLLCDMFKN
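system = GST-tagged NR2E3 plus biotinylated RetCOR corepressor | input = 1.35 nM GST-NR2E3 | also added = 7 nM biotin-RetCOR | schedule = 5 h incubation at 4 °C | measured by = TR-FRET with europium anti-GST and streptavidin-D2, 340 nm excitation | read-out = percent loss of FRET ratio relative to control wells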
VLA-4 inh – inhibition in a human VLA-4 binding assay; VLA-4 expressing cells, ligand binding flow cytometry; inhibition, % (about 7 µM as worked out from the volumes in the protocol); hit rate 0.2% among 330,000; in the data active = inhibition above about 50%
Rev-erbA mod – modulators of human Rev-erb alpha DNA binding; P20393; Rev-erbα–FITC-DNA binding, fluorescence polarization, 90 min; activity, % at 10 µM; hit rate 0.79% among 370,000; AID 1259318;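 active = activity above about 14%, limit read from the data; passing the limit was not always enough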
PG9 binder – binds the HIV-1 gp120 antibody PG9; TR-FRET gp120-PG9 antibody binding; inhibition, % at 6.7 µM; hit rate 0.43% among 360,000; in the data active = inhibition above about 8.5%
NR2E3 ag-2 – agonists of human NR2E3 nuclear receptor. CHO-S Gal4-NCOR/VP16-NR2E3 two-hybrid, luciferase. hit rate 0.35% among 360,000. Q9Y5X4. inhibition of corepressor binding, % at 3.98 µM;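 active = inhibition above the mean of all tested compounds plus 3 SD, cut at about 70% in these data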;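 note: higher means lower luciferase signal from less NR2E3 corepressor binding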
PG9 binder conf – confirmation of small molecules binding HIV-1 gp120 antibody PG9. shares compounds with PG9 binder. TR-FRET PG9 antibody binding, biochemical. inhibition, % at 6.7 µM. hit rate 90% among 1,500; in the data active = inhibition above about 9%
PGV04 counter – binds control antibody PGV04 in PG9 binder counter-screen | shares compounds with PG9 binder | TR-FRET PGV04 antibody-gp120 binding, biochemical | inhibition, % at 6.7 µM | hit rate 95% among 1,500 | AID 651604; in the data active = inhibition above about 9.5%
PG9 binder DR – PG9 antibody binding, dose response. shares compounds with PG9 binder. TR-FRET PG9 antibody-gp120 binding inhibition. 95 tested, under 10 active. IC50, µM; in the data active = IC50 below about 10 µM
PGV04 binding DR – PGV04 binding, dose response counter-screen; AID 651937; shares compounds with PG9 binder; hit rate 20% among 95; TR-FRET binding to control antibody PGV04; IC50, µM
PG126 DR counter – counter-screen for PG9 binders: binding to control antibody PG126; TR-FRET binding to antibody PG126, counterscreen; shares compounds with PG9 binder; hit rate 20% among 95; AID 651939; IC50, µM
Rev-erbA confirm – confirmation of modulators of human Rev-erb alpha DNA binding | Rev-erb alpha FITC-DNA binding, fluorescence polarization, 90 min | hit rate 61% among 3,000 | activation, % at 25 µM | shares compounds with Rev-erbA mod;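 active = activation at or above a set limit, or at least 3 SD above the negative control mean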
RORg DNA counter – RORgamma DNA-binding activity, dose-response counter-screen. hit rate 8% among 910. IC50, µM. purified RORgamma protein-FITC-DNA binding, fluorescence polarization. shares compounds with Rev-erbA mod;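 active = Compounds whose fitted half-maximal concentration for disrupting protein-DNA binding is below 10 micromolar; the record names Rev-erb in its text, so the target is in doubt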
A number is an active result; – = inactive; · = no result given. Cut-off read from the data, not from the text of the source, unless noted: active = IC50 below about 9 µM; inactive = the rest.

SMILES | NR2E3 ag-1 | VLA-4 inh | Rev-erbA mod | PG9 binder | NR2E3 ag-2 | PG9 binder conf | PGV04 counter | Rev-erbA confirm | others
Cc1ccc(C)c(Cn2c(=O)n(CCCC(=O)NCc3ccco3)c(=O)c3sccc32)c1 | – | – | 18 | 18 | – | 21 | 29 | –
COc1ccc([C@H]2C[C@@H](n3cc(C4CC4)nn3)[C@H](O)CN2CC2CCCCC2)cc1 | · | · | – | – | – | · | · | ·
CCOCCCn1c(=S)[nH]c2cc(C(=O)NCCc3ccccc3)ccc2c1=O | – | – | 43 | 18 | – | 23 | 53 | 31 | RORg DNA counter=–
CC1(C(=O)NS(=O)(=O)c2ccc(Cl)s2)CCN1C(=O)C1(c2ccc(Cl)cc2)CCC1 (stereo not drawn) | · | · | – | – | – | · | · | ·
N#Cc1ccc(CSc2nnc(NC(=O)c3ccc4ncsc4c3)s2)cc1 | – | – | 60 | 32 | – | 30 | 48 | 23
CCNc1nc(Cl)nc(-c2cn(-c3ccccc3)c3ccccc23)n1 | – | – | 42 | 11 | – | 9.0 | 9.4 | –
Cc1ccc(C(=O)OCC(=O)N2CCC(c3ccccc3)=N2)c(C)c1 | – | – | – | – | – | · | · | ·
COc1ccc2cc(C)c(SCC(=O)Nc3cc(C)on3)nc2c1 | – | – | 109 | 34 | – | 46 | 64 | 33 | RORg DNA counter=–
CCOC(=O)CSc1nc2cc(OCC)ccc2cc1C#N | – | – | 83 | 28 | – | 38 | 58 | 72 | RORg DNA counter=–
COc1ccc(NC(=O)CSc2nnc(-c3cccs3)n2-c2ccccc2)cc1 | – | – | 25 | 22 | – | 33 | 57 | 21
CCCOc1ccc(N2C(=O)CC(N(CCCO)C(=O)CC)C2=O)cc1 (stereo not drawn) | – | – | – | – | – | · | · | ·
Cc1nc2sc(C(=O)OCC(=O)N3c4ccccc4CC3C)c(C)c2c(=O)[nH]1 (stereo not drawn) | – | – | 20 | 9.9 | – | 21 | 26 | –
COc1ccc2c(C)cc(SCC(=O)Nc3nsc(-c4ccc(C)cc4)n3)nc2c1 | – | – | – | – | – | · | · | ·
COc1ccc(CN2CCN(c3cc(C)nc4c5c(C)cc(C)nc5nn34)CC2)cc1F | – | – | – | – | – | · | · | ·
Cc1ccc(Cl)cc1-n1c(SCC(=O)NCCC2=CCCCC2)nc2n[nH]c(C)c2c1=N | – | – | 29 | 14 | – | 15 | 20 | –
O=C(CSc1ncnc2c1oc1ccccc12)NCc1ccc(F)cc1 | – | – | 395 | 51 | – | 25 | 74 | 434 | RORg DNA counter=–
COc1cccc(-n2nnnc2SCC(=O)NCc2ccc3c(c2)OCO3)c1 | – | – | – | – | – | · | · | ·
COc1ccc2cc(C#N)c(SCC(=O)NNC(=O)Cc3ccccc3)nc2c1 | – | – | 38 | 27 | – | 24 | 52 | –
CCOc1ccc(CN(C)c2nc(-c3cccnc3)nc3ccccc23)cc1OC | – | – | – | – | – | · | · | ·
CSc1ncccc1C(=O)OCC(=O)c1cccs1 | – | – | – | – | – | · | · | ·
c1ccc2nc(-c3ccc(N4CCOCC4)cc3)ccc2c1 | – | – | 90 | 39 | – | 45 | 42 | 64 | PG9 binder DR=–;PGV04 binding DR=3.7;PG126 DR counter=4.2;RORg DNA counter=–
O=C(COC(=O)c1sc2ccccc2c1Cl)Nc1ncc(Cl)cc1Cl | – | – | 52 | 21 | – | 22 | 45 | 36 | RORg DNA counter=–
Cc1nn(C)c(C)c1N1C(=O)c2cccc3c(Br)ccc(c23)C1=O | – | – | – | – | – | · | · | ·
O=C(NCCc1ccc(F)cc1)C(=O)NCC1CCCN1S(=O)(=O)c1ccccc1 (stereo not drawn) | – | – | – | – | – | · | · | ·
Cc1sc2ncnc(N3CCC(C(=O)Nc4ccc(C#N)cc4)CC3)c2c1C | – | – | 27 | 15 | – | 16 | 10 | 19 | PG9 binder DR=–;PGV04 binding DR=8.4;PG126 DR counter=8.7
SMILES | NR2E3 ag-1 | VLA-4 inh | Rev-erbA mod | PG9 binder | NR2E3 ag-2 | PG9 binder conf | PGV04 counter | Rev-erbA confirm | others
CCOC(=O)CC[C@H]1CC[C@]2(CCCN(S(C)(=O)=O)C2)O1 | · | · | – | · | · | · | · | ·
O=C(CSc1ncnc2c1oc1ccccc12)Nc1cccc(F)c1 | – | – | 343 | 69 | – | 67 | 87 | 322 | RORg DNA counter=–
COc1ccc(NC(=O)COC(=O)c2cc(SC)ccc2Cl)c(OC)c1 | – | – | 34 | 18 | – | 30 | 45 | 29
C[C@@H]1ON(C)[C@H]2C[C@H]3c4[nH]c5c(-c6ccccc6)cccc5c4CCN3C[C@@H]12 | · | · | – | – | · | · | · | ·
O=C(COC(=O)c1ccccc1)Nc1ncc([N+](=O)[O-])s1 | · | – | – | – | – | · | · | ·
Cc1ccc2nc(SCC(=O)Nc3cc(C)on3)c(C)cc2c1 | – | – | 40 | 18 | – | 26 | 44 | 21
CCOc1ccc2nc(SCC(=O)Nc3cc(C)on3)c(C)cc2c1 | – | – | 58 | 28 | – | 33 | 51 | –
O=C(c1cc2cc(Cl)ccc2[nH]1)N1CCN(c2ccccn2)CC1 | – | – | 51 | 27 | – | – | 23 | 41 | RORg DNA counter=5.4
O=C(NCC1CCCO1)c1cc(-c2ccccc2)nc2ccc(Br)cc12 (stereo not drawn) | – | – | 33 | 15 | – | 19 | 25 | 26
COc1ccc2c(c1)CCCN2C(=O)C1CCCN(S(=O)(=O)c2ccc(C)c(C)c2)C1 (stereo not drawn) | · | · | – | · | · | · | · | ·
O=C(CCCC(=O)OCC(=O)c1cccs1)Nc1ccc(F)cc1 | – | – | – | – | – | · | · | ·
COc1ccccc1N1C(=O)C2C(C(=O)c3ccccc3)=NN(c3ccc(Br)cc3)C2C1=O (stereo not drawn) | – | – | 66 | 13 | – | 17 | 28 | 21
O=C(Cc1ccccc1)NC1CCCc2c1cnn2-c1ccc(F)cc1F (stereo not drawn) | · | · | – | · | · | · | · | ·
Cc1nc2ccccc2c2oc(C(=O)NCc3ccccn3)cc12 | – | – | – | – | – | · | · | ·
CCc1ccc(S(=O)(=O)Nc2c(C)n(C)n(-c3ccccc3)c2=O)cc1 | – | – | – | – | – | · | · | ·
Cc1ccc(-c2c(NC(=O)c3ccccc3)nc3ncccn23)cc1 | · | · | – | · | · | · | · | ·
